Test results as given in PMC7704123 (Journal of natural products, 2020).

Legend:
Type in all cases: cell-based, human
[1] = system: MDA-MB-453 and SUM185PE cells; assay: SRB assay, LAR subtype TNBC cell lines taken together; conditions: MDA-MB-453 and SUM185PE versus MDA-MB-231, HCC1806 and HCC70, Figure 7C
Method in brief: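 Cells seeded at predetermined densities, left to adhere, then given test compound or DMSO vehicle for 48 h. Fixed, stained with sulforhodamine B, absorbance read at 560 nm. MDA-MB-453, MDA-MB-231 and SUM185PE were grown in IMEM with 5% FBS; HCC1806 and HCC70 in RPMI-1640 with 5% FBS. Proliferation taken relative to vehicle; GI50 by non-linear regression; three independent experiments, each in triplicate.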

[2] = system: mTORC1 signaling in MDA-MB-453 cells; assay: Immunoblotting of mTORC1 signaling pathway; conditions: immunoblot
Method in brief: (§1)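 Cells (IMEM, 5% FBS) exposed to 100 nM test compound, 100 nM oligomycin, 10 nM rapamycin or DMSO vehicle for 2, 6 or 18 h. Scraped whole-cell lysates with PMSF, Na3VO4 and protease inhibitors; 10 μg protein per lane on 10% Bis-Tris SDS-PAGE, PVDF transfer. Blots probed for phospho/total AKT S473, mTOR S2448, S6K T389, RPS6 S235/236, 4E-BP1 T37/46 and GAPDH; IRDye infrared detection; two independent experiments.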

[3] = system: mTORC1 signaling in MDA-MB-231 cells; assay: Immunoblotting of mTORC1 signaling pathway; conditions: immunoblot
Method in brief: as §1

[4] = 100 nM oligomycin, 2, 6 or 18 h

## CC[C@H]1/C=C/C=C/C[C@@H](C)[C@H](O)[C@@](C)(O)C(=O)[C@@H](C)[C@H](O)[C@@H](C)C(=O)[C@@H](C)[C@H](O)[C@@H](C)/C=C/C(=O)O[C@@H]2[C@H](C)[C@H](CC1)O[C@]1(CC[C@H](C)[C@H](C[C@@H](C)O)O1)[C@H]2C [oligomycin]
[1]
  growth of LAR cells as compared to other TNBC cell lines: selectively inhibited the growth
[2]; [4]
  mTOR activity (RPS6 and S6K phosphorylation): selectively inhibited mTOR activity
[3]; [4]
  mTOR activity (RPS6 and S6K phosphorylation): but not in the resistant MDA-MB-231 cells

## CO[C@H]1C[C@@H]2CC[C@@H](C)[C@@](O)(O2)C(=O)C(=O)N2CCCC[C@H]2C(=O)O[C@H]([C@H](C)C[C@@H]2CC[C@@H](O)[C@H](OC)C2)CC(=O)[C@H](C)/C=C(\C)[C@@H](O)[C@@H](OC)C(=O)[C@H](C)C[C@H](C)/C=C/C=C/C=C/1C [Rapamycin]
[2]; 10 nM rapamycin, 2, 6 or 18 h
  mTOR signaling: inhibited mTOR signaling in both cell lines
[3]; 10 nM rapamycin, 2, 6 or 18 h
  mTOR signaling: inhibited mTOR signaling in both cell lines
